Laboratory results reported in ChEMBL document CHEMBL1127442, “Triazolinone biphenylsulfonamide derivatives as orally active angiotensin II antagonists with potent AT1 receptor affinity and enhanced AT2 affinity” (J Med Chem, 1994).

Assays:
[1] = biological target: T1, Type-2 angiotensin II receptor (Rattus norvegicus, UniProt P35351); assay: In vitro inhibitory activity against angiotensin II rat midbrain AT2 receptor using radioligand [125I]-Sar Ile-AII
T1 sequence (P35351 whole entry): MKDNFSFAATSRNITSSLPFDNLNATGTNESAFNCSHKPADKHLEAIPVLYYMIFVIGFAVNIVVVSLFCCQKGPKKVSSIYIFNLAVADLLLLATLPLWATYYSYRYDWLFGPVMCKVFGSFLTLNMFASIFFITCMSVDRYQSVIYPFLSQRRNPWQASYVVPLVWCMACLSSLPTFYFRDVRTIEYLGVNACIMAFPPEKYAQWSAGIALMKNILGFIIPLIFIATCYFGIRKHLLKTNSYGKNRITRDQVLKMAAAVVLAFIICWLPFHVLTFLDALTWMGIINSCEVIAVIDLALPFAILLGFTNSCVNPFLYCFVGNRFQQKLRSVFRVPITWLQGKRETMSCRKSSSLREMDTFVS
Summary of the method: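 Dithiothreitol ([…]) was added to the assay mixture to abolish residual AT1 binding. Tubes were run in duplicate, and IC50 came from nonlinear regression of displacement curves.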

[2] = biological target: T2, Type-1 angiotensin II receptor (Oryctolagus cuniculus, UniProt P34976); assay: In vitro inhibitory activity against angiotensin II rabbit aorta AT1 receptor using radioligand [125I]-Sar Ile-AII; assay type: tissue-based
T2 sequence (P34976 whole entry): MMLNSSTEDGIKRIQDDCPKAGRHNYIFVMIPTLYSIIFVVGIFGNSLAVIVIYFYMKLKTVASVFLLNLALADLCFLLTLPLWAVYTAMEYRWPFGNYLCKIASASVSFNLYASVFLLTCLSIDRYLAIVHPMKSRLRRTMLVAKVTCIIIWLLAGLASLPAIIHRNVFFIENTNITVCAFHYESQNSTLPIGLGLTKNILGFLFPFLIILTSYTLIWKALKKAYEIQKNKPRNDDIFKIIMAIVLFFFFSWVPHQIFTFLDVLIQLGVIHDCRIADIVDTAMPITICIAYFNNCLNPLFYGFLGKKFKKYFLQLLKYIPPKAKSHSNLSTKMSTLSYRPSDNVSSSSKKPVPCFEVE

Row | Structure (SMILES) | IC50 [1] [nM] | IC50 [2] [nM]
1 | CCCCc1nn(C(C)C)c(=O)n1Cc1ccc(-c2ccccc2S(=O)(=O)NC(=O)c2ccccc2)cc1 | 4600 | 7
2 | CCCCc1nn(-c2ccccc2C(F)(F)F)c(=O)n1Cc1ccc(-c2ccccc2S(=O)(=O)NC(=O)c2cc(Cl)ccc2Cl)cc1 | 26 | 0.48
3 | CCCCc1nn(-c2ccccc2C(F)(F)F)c(=O)n1Cc1ccc(-c2ccccc2S(=O)(=O)NC(=O)c2ccc(C(F)(F)F)cc2)cc1 | 1400 | 3.8
4 | CCCCc1nn(-c2ccccc2C(F)(F)F)c(=O)n1Cc1ccc(-c2ccccc2S(=O)(=O)NC(=O)c2ccc(Br)o2)cc1 | 170 | 0.4
5 | CCCCc1nn(-c2ccccc2C(F)(F)F)c(=O)n1Cc1ccc(-c2ccccc2S(=O)(=O)NC(=O)c2oc(C)cc2C)cc1 | 55 | 0.22
6 | CCCCc1nn(-c2ccccc2C(F)(F)F)c(=O)n1Cc1ccc(-c2ccccc2S(=O)(=O)NC(=O)c2oc3ccccc3c2C)cc1 | 130 | 0.43
7 | CCCCc1nn(-c2ccccc2C(F)(F)F)c(=O)n1Cc1ccc(-c2ccccc2S(=O)(=O)NC(=O)C2CCCC2)cc1 | 82 | 0.32
8 | CCCCc1nn(-c2ccccc2C(F)(F)F)c(=O)n1Cc1ccc(-c2ccccc2S(=O)(=O)NC(=O)c2cccn2C)cc1 | 500 | 1.6
9 | CCCCc1nn(-c2ccccc2C(F)(F)F)c(=O)n1Cc1ccc(-c2ccccc2S(=O)(=O)NC(=O)c2ccccc2F)cc1 | 53 | 0.13
10 | CCCCc1nn(-c2ccccc2C(F)(F)F)c(=O)n1Cc1ccc(-c2ccccc2S(=O)(=O)NC(=O)c2cc(C)oc2C(F)(F)F)cc1 | 60 | 0.17
11 | CCCCc1nn(-c2ccccc2C(F)(F)F)c(=O)n1Cc1ccc(-c2ccccc2S(=O)(=O)NC(=O)c2sccc2Br)cc1 | 43 | 0.72
12 | CCCCc1nn(-c2c(Cl)cccc2Cl)c(=O)n1Cc1ccc(-c2ccccc2S(=O)(=O)NC(=O)c2ccccc2)cc1 | 500 | 2.6
13 | CCCCc1nn(-c2ccccc2C(F)(F)F)c(=O)n1Cc1ccc(-c2ccccc2S(=O)(=O)NC(=O)C(c2ccccc2)c2ccccc2)cc1 | 320 | 2.8
14 | CCCCc1nn(-c2ccccc2C(F)(F)F)c(=O)n1Cc1ccc(-c2ccccc2S(=O)(=O)NC(=O)c2ccc(C)o2)cc1 | 150 | 0.4
15 | CCCCc1nn(-c2ccccc2Cl)c(=O)n1Cc1ccc(-c2ccccc2S(N)(=O)=O)cc1 | 24000 | 820
16 | CCCCc1nn(-c2ccccc2C(F)(F)F)c(=O)n1Cc1ccc(-c2ccccc2S(=O)(=O)NC(=O)c2cc3ccccc3o2)cc1.CCOCC |  | 0.17
17 | CCCCc1nn(CC(C)(C)C)c(=O)n1Cc1ccc(-c2ccccc2S(=O)(=O)NC(=O)c2ccccc2)cc1 | 2300 | 3.3
18 | CCCCc1nn(-c2ccccc2C(F)(F)F)c(=O)n1Cc1ccc(-c2ccccc2S(=O)(=O)NC(=O)CCC2CCCC2)cc1 | 720 | 1.2
19 | CCCCc1nn(-c2ccccc2C(F)(F)F)c(=O)n1Cc1ccc(-c2ccccc2S(=O)(=O)Nc2nc3ccccc3o2)cc1 | 700 | 5.2
20 | CCCCc1nn(-c2ccccc2Cl)c(=O)n1Cc1ccc(-c2ccccc2S(=O)(=O)NC(=O)C(F)(F)F)cc1 | 450 | 
21 | CCCc1nn(-c2ccccc2C(F)(F)F)c(=O)n1Cc1ccc(-c2ccccc2S(=O)(=O)NC(=O)C2CC2)cc1 | 410 | 18
22 | CCCCc1nn(-c2ccccc2C(F)(F)F)c(=O)n1Cc1ccc(-c2ccccc2S(=O)(=O)NC(=O)C2C(C)(C)C2(C)C)cc1 | 130 | 3.3
23 | CCCCc1nn(-c2ccccc2C(F)(F)F)c(=O)n1Cc1ccc(-c2ccccc2S(=O)(=O)NC(=O)Cc2ccccc2)cc1 | 240 | 1.6
24 | CCCCc1nn(-c2ccccc2C(F)(F)F)c(=O)n1Cc1ccc(-c2ccccc2S(=O)(=O)NC(=O)CCCC(=O)O)cc1 | 1500 | 5.5
25 | CCCCc1nn(-c2ccccc2C(F)(F)F)c(=O)n1Cc1ccc(-c2ccccc2S(=O)(=O)NC(=O)C2CCOC2)cc1 (stereo not given) | 280 | 2.8
26 | CCCCc1nn(-c2ccccc2C(F)(F)F)c(=O)n1Cc1ccc(-c2ccccc2S(=O)(=O)NC(=O)c2cccc(Cl)c2)cc1 | 150 | 2.4
27 | CCCCc1nn(-c2ccccc2C(F)(F)F)c(=O)n1Cc1ccc(-c2ccccc2S(=O)(=O)NC(=O)c2ccc(C#N)cc2)cc1 | 400 | 0.76
28 | CCCCc1nn(-c2ccccc2Cl)c(=O)n1Cc1ccc(-c2ccccc2S(=O)(=O)NC(C)(C)C)cc1 | 11000 | 
29 | CCCCc1nn(-c2ccccc2Cl)c(=O)n1Cc1ccc(-c2ccccc2S(=O)(=O)NC(C)=O)cc1 | > 1000 | 
30 | CCCCc1nc(Cl)c(C(=O)O)n1Cc1ccc(-c2ccccc2-c2nn[nH]n2)cc1 [CARBOXYLIC ACID METABOLITE] | > 50000 | 

Continued, values first:

Row | IC50 [1] [nM] | IC50 [2] [nM] | Structure (SMILES)
31 | 400 | 0.8 | CCCCc1nn(-c2ccccc2C(F)(F)F)c(=O)n1Cc1ccc(-c2ccccc2S(=O)(=O)NC(=O)C(F)(F)F)cc1
32 | 87 | 2.6 | CCCCc1nn(-c2ccccc2C(F)(F)F)c(=O)n1Cc1ccc(-c2ccccc2S(=O)(=O)NC(=O)c2cc(Cl)sc2Cl)cc1
33 | 120 | 0.37 | CCCCc1nn(-c2ccccc2C(F)(F)F)c(=O)n1Cc1ccc(-c2ccccc2S(=O)(=O)NC(=O)C2(C)CC2(Cl)Cl)cc1 (stereo not given)
34 | > 1000 | 4.7 | CCCCc1nn(-c2ccccc2C(F)(F)F)c(=O)n1Cc1ccc(-c2ccccc2S(=O)(=O)NC#N)cc1
35 | 260 | 1.3 | CCCCc1nn(-c2ccccc2C(F)(F)F)c(=O)n1Cc1ccc(-c2ccccc2S(=O)(=O)NC(=O)c2ccc(Cl)s2)cc1
36 | 35 | 1.1 | CCCCc1nn(-c2ccccc2C(F)(F)F)c(=O)n1Cc1ccc(-c2ccccc2S(=O)(=O)NC(=O)c2ocnc2C)cc1
37 | 110 | 1.5 | CCCCc1nn(-c2ccccc2C(F)(F)F)c(=O)n1Cc1ccc(-c2ccccc2S(=O)(=O)NC(=O)C2CC2)cc1
38 | 300 | 1.1 | CCCCc1nn(-c2ccccc2C(F)(F)F)c(=O)n1Cc1ccc(-c2ccccc2S(=O)(=O)NC(=O)NC(C)C)cc1
39 | 190 | 0.59 | CCCCOC(=O)NS(=O)(=O)c1ccccc1-c1ccc(Cn2c(CCCC)nn(-c3ccccc3C(F)(F)F)c2=O)cc1
40 | 3600 | 0.16 | CCCCc1nn(-c2ccccc2C(F)(F)F)c(=O)n1Cc1ccc(-c2ccccc2S(=O)(=O)NS(=O)(=O)C(C)C)cc1
41 | 520 | 1 | CCCCc1nn(-c2ccccc2C(F)(F)F)c(=O)n1Cc1ccc(-c2ccccc2S(=O)(=O)NC(=O)c2cccnc2Cl)cc1
42 | 300 | 5 | CCCCc1nn(-c2ccccc2C(F)(F)F)c(=O)n1Cc1ccc(-c2ccccc2S(=O)(=O)NC(=O)c2ccsc2)cc1
43 | 23000 | 0.78 | CCCCc1nn(-c2ccccc2C(F)(F)F)c(=O)n1Cc1ccc(-c2ccccc2-c2nnn[nH]2)cc1
44 | 25 | 0.19 | CCCCc1nn(-c2ccccc2C(F)(F)F)c(=O)n1Cc1ccc(-c2ccccc2S(=O)(=O)NC(=O)c2occ(Cl)c2Cl)cc1
45 | 160 | 1.3 | CCCCc1nn(-c2ccccc2C(F)(F)F)c(=O)n1Cc1ccc(-c2ccccc2S(=O)(=O)NC(=O)C(C)(C)C)cc1
